Source: ChEMBL document CHEMBL4251675, “Saroclides A and B, Cyclic Depsipeptides from the Mangrove-Derived Fungus Sarocladium kiliense HDN11-112” (J Nat Prod, 2018)
The source made the active and inactive calls. The rule behind the calls is not given here.

Key:
[1] = system: A549; experiment: Cytotoxicity against human A549 cells; format: functional, cell-based
Outline: (§1)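 HeLa, BEL-7402, HEK-293, HCT-116 and A549 lines tested by MTT or SRB method, with doxorubicin as positive control.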

[2] = system: Escherichia coli; experiment: Antibacterial activity against Escherichia coli after 20 hrs by double dilution method; format: functional, organism-based
Outline: (§2)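 Broth doubling-dilution assay against E. coli, S. aureus, C. albicans and B. subtilis, with chloramphenicol as positive control.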

[3] = system: Staphylococcus aureus; experiment: Antibacterial activity against Staphylococcus aureus after 20 hrs by double dilution method; format: functional, organism-based; outline: as §2
[4] = system: Bel-7402; experiment: Cytotoxicity against human Bel7402 cells; format: functional, cell-based; outline: as §1
[5] = system: HEK293; experiment: Cytotoxicity against human HEK293 cells; format: functional, cell-based; outline: as §1
[6] = system: HCT-116; experiment: Cytotoxicity against human HCT116 cells; format: functional, cell-based; outline: as §1
[7] = system: HeLa; experiment: Cytotoxicity against human HeLa cells; format: functional, cell-based; outline: as §1
[8] = system: Candida albicans; experiment: Antifungal activity against Candida albicans by double dilution method; format: functional, organism-based; outline: as §2
[9] = system: Bacillus subtilis; experiment: Antibacterial activity against Bacillus subtilis after 20 hrs by double dilution method; format: functional, organism-based; outline: as §2
[10] = system: HepG2; experiment: Cytotoxicity against human HepG2 cells assessed as reduction in cell viability at 20 uM after 20 hrs by MTT assay; format: cell-based; settings: hepg2, 20 h
Outline: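 HepG2 grown in high-glucose DMEM with 10% FBS at 37 °C, 5% CO2. Once confluent, incubated 20 h with compound. Medium then replaced with fresh medium containing 10% sterile-filtered MTT for 4 h. Formazan dissolved in isopropanol, absorbance read at 570 nm with 630 nm reference. Viability expressed as % of blank wells. Means ± SEM of at least three experiments.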

[11] = system: HepG2; experiment: Lipid lowering activity in human HepG2 cells assessed as reduction in oleic acid-induced lipid accumulation at 2.5 to 10 uM after 24 hrs by oil red O staining based spectrophotometric method; format: functional, cell-based
Outline: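 HepG2 in high-glucose DMEM/10% FBS at 37 °C, 5% CO2, grown to 90% confluence. Treated 24 h with compound (2.5, 5.0, 10.0 μM) or simvastatin 10 μM in high-glucose DMEM plus 100 μM oleic acid. Blank was serum-free DMEM alone, negative control OA alone. Neutral lipid by oil-red O staining, read spectrophotometrically at 358 nm. Means ± SEM, ≥3 experiments.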

[12] = system: HepG2; experiment: Lipid lowering activity in human HepG2 cells assessed as reduction in oleic acid-induced triglyceride level at 2.5 to 10 uM after 24 hrs by oil red O staining based spectrophotometric method; format: functional, cell-based
[13] = system: HepG2; experiment: Lipid lowering activity in human HepG2 cells assessed as reduction in oleic acid-induced intracellular cholesterol level at 2.5 to 10 uM after 24 hrs […]; format: functional, cell-based
Outline: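 HepG2 at 90% confluence treated 24 h with compound (2.5, 5.0, 10.0 μM) or simvastatin 10 μM in high-glucose DMEM containing 100 μM oleic acid. Blank was serum-free DMEM, OA-only as negative control. Intracellular total cholesterol and triglyceride measured with commercial kits per manufacturer. Means ± SEM of at least three experiments.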

Question: With CCC[C@@H]1C/C=C(\C)C(=O)CC(=O)N[C@H](Cc2ccccc2)C(=O)N2CCC[C@@H]2C(=O)O1 as the compound, how does the Activity [1] read?
Answer: inactive

Question: What about the Activity [2] of the same compound?
Answer: inactive

Question: What about the Activity [3] of the same compound?
Answer: inactive

Question: And the Activity [4]?
Answer: inactive

Question: What about the Activity [5] of the same compound?
Answer: inactive

Question: What about the Activity [6] of the same compound?
Answer: inactive

Question: And the Activity [7]?
Answer: inactive

Question: And the Activity [8]?
Answer: inactive

Question: What about the Activity [9] of the same compound?
Answer: inactive

Question: For CCC[C@@H]1C/C=C(\C)C(=O)CC(=O)N[C@H](Cc2ccccc2)C(=O)N2CCC[C@H]2C(=O)O1, which Activity [1] is on record?
Answer: inactive

Question: And the Activity [2]?
Answer: inactive

Question: What about the Activity [3] of the same compound?
Answer: inactive

Question: What about the Activity [10] of the same compound?
Answer: Non-Toxic

Question: What about the Activity [11] of the same compound?
Answer: Active

Question: What about the Activity [4] of the same compound?
Answer: inactive

Question: And the Activity [5]?
Answer: inactive

Question: What about the Activity [6] of the same compound?
Answer: inactive

Question: And the Activity [7]?
Answer: inactive

Question: And the Activity [12]?
Answer: Active

Question: And the Activity [8]?
Answer: inactive

Question: And the Activity [9]?
Answer: inactive

Question: And the Activity [13]?
Answer: Active
